Assays:
[1] = molecular target: Human immunodeficiency virus type 1 reverse transcriptase (Human immunodeficiency virus 1, UniProt Q72547); experiment: Inhibitory activity against HIV-1 reverse transcriptase (RT)
H9 = experiment: Concentration which inhibited >95% spread of HIV-1 strain IIIb infection in susceptible H-9 cell culture; type: functional; conditions: Homo sapiens, read-out: CIC95
Outline: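 H9 human T-lymphoid cells in RPMI 1640 with 10% heat-inactivated FBS were pre-incubated one day with serial 2-fold inhibitor dilutions, then infected with HIV-1 IIIb at low multiplicity (<0.001). Inhibitor was kept present for 13-14 days. Spread was measured by p24 core antigen ELISA of supernatants. CIC95 is the concentration blocking >95% of spread.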

MT4 = experiment: Concentration which inhibited >95% spread of HIV-1 strain IIIb infection in susceptible MT-4 cell culture; type: functional; conditions: Homo sapiens, read-out: CIC95
Outline: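 MT-4 human T-lymphoid cells in RPMI 1640 with 10% heat-inactivated FBS were infected en masse with HIV-1 IIIb (multiplicity 0.01) for 24 h. They were then washed and plated with serial 2-fold inhibitor dilutions for 3 more days. Spread was measured by p24 core antigen ELISA. CIC95 is the concentration blocking >95% of spread.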

Row | Compound | IC50 [1] [nM] | IC95 (H9) [µM] | IC95 (MT4) [µM]
1 | CCc1cc(NCc2cc3ccccc3o2)c(O)nc1C | 235 |  | 
2 | CCc1cc(NCc2ccc3ccccc3c2)c(=O)[nH]c1C | 440 |  | 
3 | CCc1cc(CCc2nc3c(C)ccc(C)c3o2)c(=O)[nH]c1C | 23 |  | 
4 | CCc1cc(NCc2nc3c(C)ccc(C)c3o2)c(O)nc1C | 20 | 0.15 | 0.05
5 | CCc1cc(NCc2nc3ccccc3o2)c(O)nc1C | 210 |  | 
6 | CCc1cc(NCc2nc3ccccc3s2)c(O)nc1C | 350 |  | 
7 | CC(C)=CCN1Cc2cccc3[nH]c(=S)n(c23)C[C@@H]1C |  |  | 0.2
8 | CCc1cc(CCN2C(=O)c3ccccc3C2=O)c(O)nc1C | 3700 | 40 | 
9 | CCc1cc(CCc2nc3ccccc3o2)c(O)nc1C | 22 | 0.2 | 0.1
10 | CCc1cc(CCc2nc3ccccc3s2)c(O)nc1C | 370 |  | 
11 | CCc1cc(CCc2cc3ccccc3o2)c(O)nc1C | 77 |  | 
12 | CCc1cc(NCc2nc3ccccc3[nH]2)c(O)nc1C | 6400 |  | 
13 | CCc1cc(NCc2nc3c(C)cccc3o2)c(O)nc1C | 125 |  | 
14 | CCc1cc(CCc2nc3c(Cl)ccc(Cl)c3o2)c(O)nc1C | 9.6 |  | 0.1
15 | CCc1cc(NCc2nc3cccc(C)c3o2)c(O)nc1C | 55 |  | 
16 | CCc1cc(NCc2nc3c(Cl)ccc(Cl)c3o2)c(O)nc1C [L-697661] | 19 | 0.1 | 0.05
17 | Cc1ccnc2c1NC(=O)c1cccnc1N2C1CC1 [NEVIRAPINE] |  |  | 0.1
